Activity calls are given as the source filed them. No cut-off for these calls is given here.
What was measured:
[1] = system: Liver; experiment: Drug uptake in ddY mouse liver at 11.1 kBq, iv after 0.5 min by gamma counting; type: ADME, organism-based; details: in vivo
Summary of the method: (§1)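 Male ddY mice (6 weeks, 30–35 g) were given about 11.1 kBq of [125I]tracer in 0.1 mL i.v. via the tail vein. At each time point the animals were killed and organs dissected, weighed and gamma-counted. Uptake is expressed as % injected dose per gram of tissue, mean ± SD, n = 5–6.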

[2] = system: Liver; experiment: Drug uptake in ddY mouse liver at 11.1 kBq, iv after 180 min by gamma counting; type: ADME, organism-based; details: in vivo, 3 h; summary of the method: as §1
[3] = system: Mus musculus; experiment: In vivo binding affinity to GlyT1 in ddY mouse brain thalamus at 33.3 kBq, iv after 60 mins in presence of nonradioactive compound 2 mg/kg, iv administered 15 mins prior to compound administration relative to control; type: functional
[4] = system: Mus musculus; experiment: In vivo binding affinity to GlyT1 in ddY mouse brain midbrain at 33.3 kBq, iv after 60 mins in presence of N-Me-SSR504734 2 mg/kg, iv administered 15 mins prior to compound administration relative to control; type: functional
[5] = system: Mus musculus; experiment: In vivo binding affinity to GlyT1 in ddY mouse brain hippocampus at 33.3 kBq, iv after 60 mins in presence of SSR504734 2 mg/kg, iv administered 15 mins prior to compound administration relative to control; type: functional, organism-based; design: dose 2 mg/kg; details: tested as the 125I-labelled form
Summary of the method: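 Male ddY mice (6 W, 30–35 g) were given [125I]5 (ca. 33.3 kBq, 0.1 mL) iv via tail vein. Blocker (2 mg/kg in 30% DMSO/saline) was given iv 15 min before the tracer. Mice were killed 30 or 60 min after injection and the brain regions were dissected and weighed. Gamma counting gave % dose/g, compared with control; n = 5–6.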

[6] = system: Mus musculus; experiment: In vivo binding affinity to GlyT1 in ddY mouse brain thalamus at 200 kBq, iv after 60 mins by autoradiography relative to control; type: functional, organism-based; details: tested as the 125I-labelled form
[7] = biological target: T1, Sodium- and chloride-dependent glycine transporter 1 (Rattus norvegicus) (UniProt P28572); experiment: Binding affinity to GlyT1 in rat brain medullary region at 0.03 to 0.04 nM preincubated for 20 mins in binding buffer before compound addition measured after 30 mins by autoradiography in presence of 0.01 mM GlyT2 inhibitor ORG25543 relative to control; type: tissue-based; details: tested as the 125I-labelled form
T1 sequence (whole entry): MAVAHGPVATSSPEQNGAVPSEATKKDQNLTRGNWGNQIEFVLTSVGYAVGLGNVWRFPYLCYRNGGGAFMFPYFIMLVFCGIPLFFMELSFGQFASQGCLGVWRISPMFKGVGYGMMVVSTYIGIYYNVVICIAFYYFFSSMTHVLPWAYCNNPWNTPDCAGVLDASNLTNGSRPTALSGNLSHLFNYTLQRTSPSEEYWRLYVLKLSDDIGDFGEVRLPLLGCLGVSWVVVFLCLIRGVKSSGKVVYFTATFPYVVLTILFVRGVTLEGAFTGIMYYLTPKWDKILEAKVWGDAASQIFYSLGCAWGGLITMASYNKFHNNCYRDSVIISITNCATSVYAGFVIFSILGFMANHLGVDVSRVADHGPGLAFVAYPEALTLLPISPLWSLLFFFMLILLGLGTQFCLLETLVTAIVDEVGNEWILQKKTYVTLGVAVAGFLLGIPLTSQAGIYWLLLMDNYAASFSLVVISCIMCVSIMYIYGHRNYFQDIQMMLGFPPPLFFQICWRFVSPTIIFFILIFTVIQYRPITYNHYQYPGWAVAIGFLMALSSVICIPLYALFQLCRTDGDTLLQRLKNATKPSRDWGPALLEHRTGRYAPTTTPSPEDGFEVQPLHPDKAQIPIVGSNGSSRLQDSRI
Summary of the method: (§2)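 Rat brain sagittal sections (20 µm) preincubated 20 min at 25 °C in Tris-HCl buffer pH 7.5 (NaCl, KCl, MgCl2, CaCl2), then 30 min at 25 °C with [125I] tracer (100 kBq, 0.03–0.04 nM) plus competitor (10 µM; glycine 1 or 10 mM). Cold washes, imaging plate 3 days, ROI PSL minus background per mm². % control from ≥triplicate slices, three rats.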

[8] = biological target: T1, Sodium- and chloride-dependent glycine transporter 1 (Rattus norvegicus); experiment: Binding affinity to GlyT1 in rat brain hippocampus at 0.03 to 0.04 nM preincubated for 20 mins in binding buffer before compound addition measured after 30 mins by autoradiography in presence of 0.01 mM GlyT1 inhibitor HPCP relative to control; type: tissue-based; details: tested as the 125I-labelled form; summary of the method: as §2
[9] = biological target: T1, Sodium- and chloride-dependent glycine transporter 1 (Rattus norvegicus); experiment: Binding affinity to GlyT1 in rat brain cerebellum at 0.03 to 0.04 nM preincubated for 20 mins in binding buffer before compound addition measured after 30 mins by autoradiography in presence of 0.01 mM GlyT1 inhibitor HPCP relative to control; type: tissue-based; details: tested as the 125I-labelled form; summary of the method: as §2
[10] = biological target: T1, Sodium- and chloride-dependent glycine transporter 1 (Rattus norvegicus); experiment: Binding affinity to GlyT1 in rat brain midbrain at 0.03 to 0.04 nM preincubated for 20 mins in binding buffer before compound addition measured after 30 mins by autoradiography relative to control; type: tissue-based; details: tested as the 125I-labelled form
[11] = biological target: T1, Sodium- and chloride-dependent glycine transporter 1 (Rattus norvegicus); experiment: Binding affinity to GlyT1 in rat brain cerebral cortex at 0.03 to 0.04 nM preincubated for 20 mins in binding buffer before compound addition measured after 30 mins by autoradiography relative to control; type: tissue-based; details: tested as the 125I-labelled form
Summary of the method: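 Rat brain sagittal sections (20 µm), 20 min preincubation at 25 °C in Tris-HCl pH 7.5 binding buffer, then [125I] tracer (100 kBq, 0.03–0.04 nM) for 30 min at 25 °C. Nonspecific binding taken with 10 µM unlabeled ligand. Imaging-plate read-out as (PSL−BG)/mm². Mean ± SD, n = 4–5 from at least three rats; Mann–Whitney U-test.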

[12] = biological target: T1, Sodium- and chloride-dependent glycine transporter 1 (Rattus norvegicus); experiment: Binding affinity to GlyT1 in rat cortical brain homogenate assessed per mg of protein after 60 mins by gamma counting; type: tissue-based; details: tested as the 125I-labelled form
Summary of the method: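 Saturation binding on washed rat cortical membranes (25 µg protein) with [125I]tracer 0.1–20 nM in TB1 buffer (120 mM NaCl, 2 mM KCl, 1 mM CaCl2, 1 mM MgCl2, 10 mM HEPES, pH 7.5), 60 min at room temperature. Nonspecific binding defined with 10 µM unlabeled ligand. GF/B filtration with ice-cold buffer washes, gamma counting; Kd and Bmax from saturation analysis.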

SMILES | Drug uptake [1] [% ID/g] | Drug uptake [2] [% ID/g] | Activity [3] [%] | Activity [4] [%] | Activity [5] | Activity [6] | Activity [7] [%] | Activity [8] [%] | Activity [9] [%] | Activity [10] | Activity [11] | Bmax [12] [pmol]
CN1CCCC[C@H]1[C@@H](NC(=O)c1cccc(C(F)(F)F)c1[125I])c1ccccc1 | 1.82 | 15.05 | 58 | 48 |  |  |  |  |  |  |  | 
CN1CCCC[C@H]1[C@@H](NC(=O)c1cccc(C(F)(F)F)c1I)c1ccccc1 |  |  |  |  | inactive | Active | 91.4 | 55.9 | 23 | Active | inactive | 3.4

Reference: ChEMBL document CHEMBL1938298, “Synthesis and characterization of [¹²⁵I]2-iodo N-[(S)-{(S)-1-methylpiperidin-2-yl}(phenyl)methyl]3-trifluoromethyl-benzamide as novel imaging probe for glycine transporter 1” (Bioorg Med Chem, 2011)
